Activity calls are given as the source filed them. The rule behind the calls is not given here.
What was measured:
[1] = target: T1, SUMO-activating enzyme (Homo sapiens) (UniProt Q9UBE0+Q9UBT2); test: Inhibition of SAE in human HCT116 cells xenografted in NCr nude mouse assessed as reduction in SUMO2/3 protein conjugates at 50 mg/kg, iv and measured up to 16 hrs by immunohistochemistry analysis; type: organism-based; settings: HCT-116
In short: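 HCT-116 tumors in female Ncr nude mice, n = 3 per time point, after a single IV dose at t = 0. SUMO2/3 conjugation in tumors measured by IHC at 2, 4, 8 and 16 h. Read-out is nuclei staining positive for SUMO2/3 conjugates over total nuclei, normalized to vehicle-treated animals (time = 0 h), expressed as percent inhibition.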

[2] = AUC in rat plasma at 1 mg/kg, iv; type: ADME, organism-based; set-up: dose 1 mg/kg
[3] = target: T1, SUMO-activating enzyme (Homo sapiens); test: Inhibition of SAE in human OCI-Ly10 cells xenografted in NCr nude mouse assessed as reduction in SUMO2/3 protein conjugates at 25 mg/kg, iv and measured up to 24 hrs by immunohistochemistry analysis; type: organism-based; settings: HCT-116, time hrs <=24
[4] = Dissociation constant , pKa of the compound; type: physicochemical
[5] = Half life in rat blood at 1 mg/kg, iv; type: ADME, organism-based
SUMO-activating enzyme = SUMO-activating enzyme (Homo sapiens, UniProt Q9UBT2); test: Inhibition of SAE in human HCT116 cells assessed as redistribution of SUMO2/3 proteins from nucleus to cytosol preincubated for 2 hrs followed by compound washout and measured immediately by immunofluorescence assay; type: cell-based, HCT-116
In short: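 Washout format of the SUMO2/3 immunofluorescence assay in HCT116 cells. Cells were exposed to a range of concentrations for 2 h, then washed free of compound.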

[6] = AUC in rat blood at 1 mg/kg, iv; type: ADME, organism-based; set-up: dose 1 mg/kg
[7] = target: T1, SUMO-activating enzyme (Homo sapiens); test: Inhibition of SAE in human OCI-Ly10 cells xenografted in CB17 SCID mouse assessed as improvement in SUMO-inhibitor adduct durability at 25 mg/kg, iv and measured up to 48 hrs by mass spectrometry; type: organism-based; settings: time hrs <=48
[8] = Clearance in rat blood at 1 mg/kg, iv; type: ADME, organism-based; settings: in vivo
Carbonic anhydrase 1 = Carbonic anhydrase 1 (Homo sapiens, UniProt P00915); test: Inhibition of human erythrocyte CA1 using fluorescein diacetate as substrate at […] by fluorometric esterase assay
Chain of Carbonic anhydrase 1 (P00915 whole entry): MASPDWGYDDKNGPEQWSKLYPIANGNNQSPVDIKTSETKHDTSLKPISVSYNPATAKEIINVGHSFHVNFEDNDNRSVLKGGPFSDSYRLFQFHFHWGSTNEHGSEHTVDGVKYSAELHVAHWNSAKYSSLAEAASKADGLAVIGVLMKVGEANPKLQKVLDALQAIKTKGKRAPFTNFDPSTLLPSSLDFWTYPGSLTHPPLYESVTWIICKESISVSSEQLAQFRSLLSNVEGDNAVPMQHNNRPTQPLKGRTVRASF

Chain of SUMO-activating enzyme (Q9UBE0 whole entry): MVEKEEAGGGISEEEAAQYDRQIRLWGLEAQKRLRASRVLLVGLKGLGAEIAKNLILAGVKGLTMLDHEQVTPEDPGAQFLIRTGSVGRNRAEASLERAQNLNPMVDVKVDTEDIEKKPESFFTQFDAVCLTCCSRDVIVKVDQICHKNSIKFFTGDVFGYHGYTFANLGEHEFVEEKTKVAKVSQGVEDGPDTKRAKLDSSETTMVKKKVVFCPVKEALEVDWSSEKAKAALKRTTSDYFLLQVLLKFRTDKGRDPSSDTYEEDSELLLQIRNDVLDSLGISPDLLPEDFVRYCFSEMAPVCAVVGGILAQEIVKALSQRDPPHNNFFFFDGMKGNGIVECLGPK
Chain of SUMO-activating enzyme (Q9UBT2 whole entry): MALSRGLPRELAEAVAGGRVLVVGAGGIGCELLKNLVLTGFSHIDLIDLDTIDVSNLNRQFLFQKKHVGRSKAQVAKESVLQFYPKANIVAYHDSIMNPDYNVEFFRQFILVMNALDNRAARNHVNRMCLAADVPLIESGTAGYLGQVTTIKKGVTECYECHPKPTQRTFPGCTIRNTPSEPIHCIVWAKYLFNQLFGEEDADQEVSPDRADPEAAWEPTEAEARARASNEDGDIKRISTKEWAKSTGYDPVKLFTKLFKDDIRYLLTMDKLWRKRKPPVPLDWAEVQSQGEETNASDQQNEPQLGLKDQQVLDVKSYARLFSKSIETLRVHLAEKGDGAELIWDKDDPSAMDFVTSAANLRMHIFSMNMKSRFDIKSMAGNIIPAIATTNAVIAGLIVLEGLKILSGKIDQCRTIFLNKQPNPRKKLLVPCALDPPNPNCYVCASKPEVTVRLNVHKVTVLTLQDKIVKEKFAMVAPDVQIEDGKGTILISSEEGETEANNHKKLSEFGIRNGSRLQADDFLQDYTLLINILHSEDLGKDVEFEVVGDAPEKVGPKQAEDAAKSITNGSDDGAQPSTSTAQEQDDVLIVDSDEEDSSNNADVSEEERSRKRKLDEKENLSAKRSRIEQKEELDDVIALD

AUC [2]: 0.5 µM·h
pKa [4]: 3.6
half-life [5]: 2.6 h
AUC [6]: 31.2 µM·h
clearance [8]: 1.67 mL/min/kg
IC50 (Carbonic anhydrase 1): 90 nM
Compound: Cc1sc(C(=O)c2cncnc2N[C@@H]2C[C@H](COS(N)(=O)=O)[C@@H](O)C2)cc1[C@@H]1NCCc2ccc(Cl)cc21
inhibition [1]: Active
inhibition [3]: Active
IC50 (SUMO-activating enzyme): 32 nM
inhibition [7]: Active

Source: ChEMBL document CHEMBL4834402, “Discovery of TAK-981, a First-in-Class Inhibitor of SUMO-Activating Enzyme for the Treatment of Cancer” (J Med Chem, 2021)
